Test results taken from ChEMBL document CHEMBL1140864, “The synthesis of ursolic acid derivatives with cytotoxic activity and the investigation of their preliminary mechanism of action” (Bioorg Med Chem, 2009).

Experiments:
[1] = tested on: HeLa; assay: Antiproliferative activity against human HeLa cells after 96 hrs by MTT assay; assay type: functional, cell-based
How it was run: (§1)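 Cells grown in RPMI 1640 with 10% FBS and penicillin/streptomycin at […] °C, 5% CO2. Trypsinised cells seeded at 1.0–2.0 × 10³ per well overnight, then exposed to a concentration range in medium for 96 h. MTT (1 mg/mL) added for 4 h, formazan dissolved in DMSO, read at 490 nm. IC50 is the concentration that cuts cell number to 50%; at least three repeats.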

[2] = tested on: HeLa; assay: Antiproliferative activity against human HeLa cells at 10 uM after 96 hrs by MTT assay; assay type: functional
How it was run: (§2)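 Same MTT set-up (RPMI 1640/10% FBS, 1.0–2.0 × 10³ cells per well, 96 h exposure, 4 h MTT, formazan in DMSO read at 490 nm). Value is the percent inhibition at a single 10 µM concentration. Experiments repeated at least three times.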

[3] = tested on: SK-OV-3; assay: Antiproliferative activity against human SKOV3 cells after 96 hrs by MTT assay; assay type: functional, cell-based; details: SK-OV-3, 96 h; how it was run: as §1
[4] = tested on: HeLa; assay: Cell cycle arrest in human HeLa cells by accumulation at S phase at 5.0 uM after 24 hrs using PI staining by flow cytometry; assay type: functional
How it was run: (§3)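 HeLa cells exposed for 24 h to 2.5, 5.0 or 10.0 µM; vehicle control 0.1% DMSO. Cellular DNA stained with propidium iodide, and cell-cycle phase fractions measured by flow cytometry. Experiments done three times.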

[5] = tested on: HeLa; assay: Cell cycle arrest in human HeLa cells by accumulation at G1 phase at 10.0 uM after 24 hrs using PI staining by flow cytometry; assay type: functional; how it was run: as §3
[6] = tested on: HeLa; assay: Cell cycle arrest in human HeLa cells by accumulation at G2/M phase at 10.0 uM after 24 hrs using PI staining by flow cytometry; assay type: functional; how it was run: as §3
[7] = tested on: SK-OV-3; assay: Antiproliferative activity against human SKOV3 cells at 10 uM after 96 hrs by MTT assay; assay type: functional; details: SK-OV-3, 96 h; how it was run: as §2
[8] = tested on: HeLa; assay: Cell cycle arrest in human HeLa cells by accumulation at S phase at 10.0 uM after 24 hrs using PI staining by flow cytometry; assay type: functional; how it was run: as §3
[9] = tested on: HeLa; assay: Induction of apoptosis in human HeLa cells assessed as apoptotic cells at 10 uM by flow cytometry; assay type: functional
How it was run: (§4)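 HeLa cells given 2.5, 5.0 or 10.0 µM and stained with propidium iodide. Apoptotic cells counted by flow cytometry as nuclei with sub-diploid DNA content, the region below the G1 peak; untreated cells served as control. Run three times.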

[10] = tested on: BGC-823; assay: Antiproliferative activity against human BGC823 cells at 10 uM after 96 hrs by MTT assay; assay type: functional; details: BGC-823, 96 h; how it was run: as §2
[11] = tested on: HeLa; assay: Cell cycle arrest in human HeLa cells by accumulation at G1 phase at 5.0 uM after 24 hrs using PI staining by flow cytometry; assay type: functional; how it was run: as §3
[12] = tested on: HeLa; assay: Cell cycle arrest in human HeLa cells by accumulation at G2/M phase at 5.0 uM after 24 hrs using PI staining by flow cytometry; assay type: functional; how it was run: as §3
[13] = tested on: HeLa; assay: Induction of apoptosis in human HeLa cells assessed as sub-diploid DNA content after 24 hrs by flow cytometry; assay type: functional, cell-based; how it was run: as §4
[14] = tested on: HeLa; assay: Cell cycle arrest in human HeLa cells by accumulation at G2/M phase at 2.5 uM after 24 hrs using PI staining by flow cytometry; assay type: functional; how it was run: as §3
[15] = tested on: BGC-823; assay: Antiproliferative activity against human BGC823 cells after 96 hrs by MTT assay; assay type: functional, cell-based; details: BGC-823, 96 h; how it was run: as §1
[16] = tested on: HeLa; assay: Cell cycle arrest in human HeLa cells by accumulation at G1 phase at 2.5 uM after 24 hrs using PI staining by flow cytometry; assay type: functional; how it was run: as §3
[17] = tested on: HeLa; assay: Cell cycle arrest in human HeLa cells by accumulation at S phase at 2.5 uM after 24 hrs using PI staining by flow cytometry; assay type: functional; how it was run: as §3
[18] = tested on: HeLa; assay: Induction of apoptosis in human HeLa cells assessed as DNA fragmentation after 24 hrs by agarose gel electrophoresis; assay type: functional, cell-based
How it was run: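 HeLa cells treated for 24 h, washed twice in PBS and lysed in 100 mM NaCl, 10 mM Tris–HCl pH 8.0, 25 mM EDTA, 0.1 mg/ml proteinase K at 50 °C for 12 h. DNA taken through phenol/chloroform/isoamyl alcohol and chloroform/isoamyl alcohol extraction, centrifuged at 12,000g for 30 min, then run on an agarose gel to look for laddering.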

SMILES | IC50 [1] [µM] | inhibition at 10 µM [2] [%] | other results
C[C@H]1[C@H](C)CC[C@]2(C(=O)NC(CO)C(=O)O)CC[C@]3(C)C(=CC[C@@H]4[C@@]5(C)CC[C@H](O)C(C)(C)[C@@H]5CC[C@]43C)[C@H]12 (stereo partly drawn) | > 10 | 16.8 | –
CC(=O)O[C@H]1CC[C@]2(C)[C@H]3CC=C4[C@@H]5[C@@H](C)[C@H](C)CC[C@]5(C(=O)NC(C)CO)CC[C@@]4(C)[C@]3(C)CC[C@H]2C1(C)C (stereo partly drawn) | 5.44 | 58.4 | –
CC(=O)OCC(C)NC(=O)[C@]12CC[C@@H](C)[C@H](C)[C@H]1C1=CC[C@@H]3[C@@]4(C)CC[C@H](OC(C)=O)C(C)(C)[C@@H]4CC[C@@]3(C)[C@]1(C)CC2 (stereo partly drawn) | 2.62 | 69.3 | IC50 [3]: 2.24 µM; Activity [4]: 44.8%; Activity [5]: 36.7%; Activity [6]: 9.3%; inhibition at 10 µM [7]: 70.5%; Activity [8]: 54%; Activity [9]: 32.5%; inhibition at 10 µM [10]: 56.3%; Activity [11]: 46.7%; Activity [12]: 8.5%; Activity [13]: Dose-dependent effect; Activity [14]: 13.6%; IC50 [15]: 8.3 µM; Activity [16]: 47%; Activity [17]: 39.4%; Activity [18]: Dose-dependent effect
CC(=O)O[C@H]1CC[C@]2(C)[C@H]3CC=C4[C@@H]5[C@@H](C)[C@H](C)CC[C@]5(C(=O)Nc5ccccc5CO)CC[C@@]4(C)[C@]3(C)CC[C@H]2C1(C)C | 1.63 | 77.5 | –
COC(=O)C(CO)NC(=O)[C@]12CC[C@@H](C)[C@H](C)[C@H]1C1=CC[C@@H]3[C@@]4(C)CC[C@H](OC(C)=O)C(C)(C)[C@@H]4CC[C@@]3(C)[C@]1(C)CC2 (stereo partly drawn) | 4.3 | 59.9 | inhibition at 10 µM [10]: 15.7%; IC50 [15]: > 10 µM
C[C@H]1[C@H](C)CC[C@]2(C(=O)NCC(=O)O)CC[C@]3(C)C(=CC[C@@H]4[C@@]5(C)CC[C@H](O)C(C)(C)[C@@H]5CC[C@]43C)[C@H]12 | > 10 | 15.6 | –
CC(=O)O[C@H]1CC[C@]2(C)[C@H]3CC=C4[C@@H]5[C@@H](C)[C@H](C)CC[C@]5(C(=O)NCCO)CC[C@@]4(C)[C@]3(C)CC[C@H]2C1(C)C | 10.8 | 50.3 | –
C[C@H]1[C@H](C)CC[C@]2(C(=O)NC(Cc3ccc(O)cc3)C(=O)O)CC[C@]3(C)C(=CC[C@@H]4[C@@]5(C)CC[C@H](O)C(C)(C)[C@@H]5CC[C@]43C)[C@H]12 (stereo partly drawn) | > 10 | 23.6 | –
CCC(C)C(NC(=O)[C@]12CC[C@@H](C)[C@H](C)[C@H]1C1=CC[C@@H]3[C@@]4(C)CC[C@H](OC(C)=O)C(C)(C)[C@@H]4CC[C@@]3(C)[C@]1(C)CC2)C(=O)OC (stereo partly drawn) | > 10 | 15.9 | –
C[C@H]1[C@H](C)CC[C@]2(C(=O)NC(Cc3ccccc3)C(=O)O)CC[C@]3(C)C(=CC[C@@H]4[C@@]5(C)CC[C@H](O)C(C)(C)[C@@H]5CC[C@]43C)[C@H]12 (stereo partly drawn) | > 10 | 27.5 | –
